Measurements as given in ChEMBL document CHEMBL4229488, “Secondary carbamate linker can facilitate the sustained release of dopamine from brain-targeted prodrug” (Bioorg Med Chem Lett, 2018).

Assays:
[1] = Stability in pH 7.4 isotonic tris buffer assessed as parent compound remaining after 6 hrs by HPLC analysis; assay type: physicochemical; conditions: read-out: Stability
Outline: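 Chemical hydrolysis was run at 37 °C in isotonic Tris-HCl buffer at pH 7.4. The percentage of intact parent was measured after 6 h.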

[2] = Half-life in human in presence of COMT inhibitor entacapone; assay type: ADME, organism-based; conditions: in vivo
[3] = Half life in 10% rat liver homogenate by HPLC method; assay type: ADME, tissue-based
Outline: (§1)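 Conversion of the compound was followed at 37 °C in 10% rat liver homogenate. The intact parent was tracked over time up to 6 h, and half-life or the percentage remaining at 6 h was taken from this.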

[4] = Half-life in human in presence of AADC inhibitor carbidopa; assay type: ADME, organism-based; conditions: in vivo
[5] = biological target: T1, Large neutral amino acids transporter small subunit 1 (Homo sapiens, UniProt Q01650); assay: Drug uptake in human MCF7 cells assessed as LAT1-mediated drug transportation rate at 3.125 to 100 uM after 10 mins by LC-MS analysis; assay type: ADME, cell-based; conditions: mcf7, 10 min
T1 sequence (Q01650 whole entry): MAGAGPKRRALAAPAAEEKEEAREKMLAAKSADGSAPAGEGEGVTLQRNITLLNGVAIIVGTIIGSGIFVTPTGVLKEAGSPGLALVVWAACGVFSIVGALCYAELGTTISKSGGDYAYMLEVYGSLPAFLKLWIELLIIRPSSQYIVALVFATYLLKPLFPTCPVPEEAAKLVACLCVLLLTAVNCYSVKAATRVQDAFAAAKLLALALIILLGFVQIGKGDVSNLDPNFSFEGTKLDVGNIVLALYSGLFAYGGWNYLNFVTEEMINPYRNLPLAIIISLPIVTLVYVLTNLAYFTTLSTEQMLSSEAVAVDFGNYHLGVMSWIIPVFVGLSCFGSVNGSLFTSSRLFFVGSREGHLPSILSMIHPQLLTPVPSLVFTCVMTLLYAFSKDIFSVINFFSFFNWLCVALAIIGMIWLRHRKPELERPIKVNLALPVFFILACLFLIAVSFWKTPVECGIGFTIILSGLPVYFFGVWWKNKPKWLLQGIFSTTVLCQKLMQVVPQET

[6] = Stability in 10% rat liver homogenates assessed as parent compound remaining after 6 hrs by HPLC analysis; assay type: ADME, tissue-based; conditions: for remaining at 6 h: 10% rat liver homogenate, read-out: Stability; outline: as §1
[7] = biological target: T1, Large neutral amino acids transporter small subunit 1; assay: Inhibition of LAT1-mediated [14C]-L-leucine uptake in human MCF7 cells after 5 mins by liquid scintillation counting method; assay type: cell-based
[8] = Stability in 75% rat plasma assessed as parent compound remaining after 6 hrs by HPLC analysis; assay type: ADME, cell-free; conditions: read-out: Stability
Outline: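 Incubated at 37 °C in 75% rat plasma, alongside isotonic Tris-HCl buffer (pH 7.4) and 10% rat liver homogenate. The read-out was the percentage of intact parent compound after 6 h, taken as conversion to dopamine.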

[9] = biological target: T1, Large neutral amino acids transporter small subunit 1; assay: Drug uptake in human MCF7 cells assessed as LAT1-mediated drug transportation rate at 25 to 50 uM after 10 mins by LC-MS analysis; assay type: ADME, cell-based; conditions: mcf7, 10 min

remaining at 6 h [1] [%] | half-life [2] [min] | half-life [3] [min] | half-life [4] [min] | Vmax [5] [nmol/mg/min] | Stability ([6]; tissue homogenate, 6 h) | IC50 [7] [µM] | inhibition [7] | Structure (SMILES) | remaining at 6 h [8] [%] | Vmax [9] [pmol/mg/min] | remaining at 6 h [6] [%]
99.8 to 103 | 30 to 90 | 15.5 | 60 | 2.6 | Unstable | 100 | Dose-dependent effect | N[C@@H](Cc1ccc(O)c(O)c1)C(=O)O [LEVODOPA] | – | – | –
83.2 to 83.7 | – | – | – | – | – | 32.4 | Dose-dependent effect | Cl.NC(Cc1cccc(C(=O)NCCc2ccc(O)c(O)c2)c1)C(=O)O (stereo not given) | 57.4 to 62.7 | < 3 | 47.7 to 51.9

Structure (SMILES) | remaining at 6 h [1] [%] | half-life [2] [min] | half-life [3] [min] | half-life [4] [min] | Vmax [5] [nmol/mg/min] | Stability ([6]; tissue homogenate, 6 h) | IC50 [7] [µM] | inhibition [7] | remaining at 6 h [8] [%] | Vmax [9] [pmol/mg/min] | remaining at 6 h [6] [%]
Cl.N[C@@H](Cc1ccc(OC(=O)NCCc2ccc(O)c(O)c2)cc1)C(=O)O | 78.1 to 93.1 | – | – | – | – | – | 27.7 | Dose-dependent effect | 40.5 to 60.5 | < 3 | 63.2 to 66.5
